Measurements: ChEMBL document CHEMBL3596093, “Synthesis and antimicrobial evaluation of 5-aryl-1,2,4-triazole-3-thione derivatives containing a rhodanine moiety” (2015)
In brackets after ≈: the same amount, converted by molar mass.

Assays:
Staphylococcus aureus [1] = assay: Bactericidal activity against Staphylococcus aureus RN4220 after 24 hrs by agar plate method; format: functional; settings: RN4220, 24 h
Summary of the method: (§1)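 Samples of 5 µL from MIC wells with no visible growth were plated onto fresh Mueller-Hinton agar and incubated a further 24 h at 37 °C. MBC is the lowest concentration giving no visible colony growth on the agar. Assays were run in triplicate.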

Staphylococcus aureus [2] = assay: Antibacterial activity against methicillin-resistant Staphylococcus aureus CCARM 3167 after 24 hrs by two-fold serial dilution method; format: functional; settings: CCARM 3167, 24 h
Summary of the method: (§2)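 Broth microdilution MIC. Bacteria grown to mid-log phase in Mueller-Hinton broth, diluted 1000-fold, about 10^5 CFU/mL. Compounds from DMSO stocks, two-fold serial dilution from a final 64 µg/mL. Incubation at 37 °C for 24 h. Growth read as absorbance at 630 nm on a microplate reader. Run in triplicate.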

Salmonella typhimurium = assay: Antibacterial activity against Salmonella typhimurium 2421 after 24 hrs by two-fold serial dilution method; format: functional, Salmonella enterica subsp. enterica serovar Typhimurium; settings: Salmonella enterica, 2421, 24 h
Summary of the method: (§3)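 Strains grown to mid-log phase in Mueller-Hinton broth, then diluted 1000-fold in the same broth to about 10^5 CFU/mL. Compounds were made up as DMSO stocks and two-fold serially diluted from a final top concentration of 64 µg/mL. Incubation was 37 °C for 24 h. Growth was read as absorbance at 630 nm on a microplate reader. MIC assays were run in triplicate.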

Staphylococcus aureus [3] = assay: Antibacterial activity against quinolone-resistant Staphylococcus aureus CCARM 3505 after 24 hrs by two-fold serial dilution method; format: functional; settings: CCARM 3505, 24 h; summary of the method: as §2
Streptococcus mutans [4] = assay: Antibacterial activity against Streptococcus mutans 3065 after 24 hrs by two-fold serial dilution method; format: functional; settings: Streptococcus mutans, 3065, 24 h; summary of the method: as §3
Escherichia coli [5] = assay: Antibacterial activity against Escherichia coli CCARM 1356 after 24 hrs by two-fold serial dilution method; format: functional; settings: CCARM 1356, 24 h; summary of the method: as §3
Staphylococcus aureus [6] = assay: Antibacterial activity against quinolone-resistant Staphylococcus aureus CCARM 3519 after 24 hrs by two-fold serial dilution method; format: functional; settings: CCARM 3519, 24 h; summary of the method: as §2
Staphylococcus aureus [7] = assay: Antibacterial activity against Staphylococcus aureus RN4220 after 24 hrs by two-fold serial dilution method; format: functional; settings: RN4220, 24 h; summary of the method: as §2
Staphylococcus aureus [8] = assay: Antibacterial activity against Staphylococcus aureus KCTC 503 after 24 hrs by two-fold serial dilution method; format: functional; settings: KCTC 503, 24 h; summary of the method: as §3
Staphylococcus aureus [9] = assay: Antibacterial activity against methicillin-resistant Staphylococcus aureus CCARM 3506 after 24 hrs by two-fold serial dilution method; format: functional; settings: CCARM 3506, 24 h; summary of the method: as §2
Escherichia coli [10] = assay: Ratio of MBC to MIC for Escherichia coli KCTC 1924; format: functional
Summary of the method: (§4)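 The ratio divides MBC by MIC for the same strain. MIC comes from two-fold broth microdilution in Mueller-Hinton broth (about 10^5 CFU/mL, 37 °C, 24 h, absorbance at 630 nm). MBC comes from subculturing 5 µL from clear wells onto Mueller-Hinton agar for another 24 h at 37 °C, taken as the lowest concentration with no colonies.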

Escherichia coli [11] = assay: Antibacterial activity against Escherichia coli KCTC 1924 after 24 hrs by two-fold serial dilution method; format: functional; settings: KCTC 1924, 24 h; summary of the method: as §3
Staphylococcus aureus [12] = assay: Antibacterial activity against Staphylococcus aureus KCTC 209 after 24 hrs by two-fold serial dilution method; format: functional; settings: KCTC 209, 24 h; summary of the method: as §3
Pseudomonas aeruginosa [13] = assay: Antibacterial activity against Pseudomonas aeruginosa 2004 after 24 hrs by two-fold serial dilution method; format: functional; settings: Pseudomonas aeruginosa, 2004, 24 h; summary of the method: as §3
Escherichia coli [14] = assay: Bactericidal activity against Escherichia coli KCTC 1924 after 24 hrs by agar plate method; format: functional; settings: KCTC 1924, 24 h; summary of the method: as §1
Candida albicans = assay: Antifungal activity against Candida albicans 7535 after 24 hrs by two-fold serial dilution method; format: functional; settings: Candida albicans, 7535, 24 h
Pseudomonas aeruginosa [15] = assay: Antibacterial activity against Pseudomonas aeruginosa 2742 after 24 hrs by two-fold serial dilution method; format: functional; settings: Pseudomonas aeruginosa, 2742, 24 h; summary of the method: as §3
Staphylococcus aureus [16] = assay: Bactericidal activity against methicillin-resistant Staphylococcus aureus CCARM 3506 after 24 hrs by agar plate method; format: functional; settings: CCARM 3506, 24 h
Summary of the method: (§5)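 5 µL from each well without visible growth plated on fresh Mueller-Hinton agar, then 37 °C for a further 24 h. MBC is the lowest concentration giving no visible colonies. Run in triplicate.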

Staphylococcus aureus [17] = assay: Bactericidal activity against Staphylococcus aureus KCTC 503 after 24 hrs by agar plate method; format: functional; settings: KCTC 503, 24 h; summary of the method: as §5
Staphylococcus aureus [18] = assay: Bactericidal activity against quinolone-resistant Staphylococcus aureus CCARM 3505 after 24 hrs by agar plate method; format: functional; settings: CCARM 3505, 24 h; summary of the method: as §5
Staphylococcus aureus [19] = assay: Bactericidal activity against quinolone-resistant Staphylococcus aureus CCARM 3519 after 24 hrs by agar plate method; format: functional; settings: CCARM 3519, 24 h; summary of the method: as §5
Streptococcus mutans [20] = assay: Bactericidal activity against Streptococcus mutans 3065 after 24 hrs by agar plate method; format: functional; settings: Streptococcus mutans, 3065, 24 h; summary of the method: as §1
Staphylococcus aureus [21] = assay: Bactericidal activity against methicillin-resistant Staphylococcus aureus CCARM 3167 after 24 hrs by agar plate method; format: functional; settings: CCARM 3167, 24 h; summary of the method: as §5
Staphylococcus aureus [22] = assay: Ratio of MBC to MIC for Staphylococcus aureus KCTC 503; format: functional; summary of the method: as §4
[23] = test system: Staphylococcus aureus subsp. aureus RN4220; assay: Ratio of MBC to MIC for Staphylococcus aureus RN4220; format: functional; summary of the method: as §4

Structure (SMILES)	MBC (Staphylococcus aureus [1])	MIC (Staphylococcus aureus [2])	MIC (Salmonella typhimurium)	MIC (Staphylococcus aureus [3])	MIC (Streptococcus mutans [4])	MIC (Escherichia coli [5])	MIC (Staphylococcus aureus [6])	MIC (Staphylococcus aureus [7])	MIC (Staphylococcus aureus [8])	MIC (Staphylococcus aureus [9])	MIC (Escherichia coli [11])	MIC (Staphylococcus aureus [12])	MIC (Pseudomonas aeruginosa [13])	MIC (Candida albicans)	MIC (Pseudomonas aeruginosa [15])	MBC (Staphylococcus aureus [16])	MBC (Staphylococcus aureus [17])	MBC (Staphylococcus aureus [18])	MBC (Staphylococcus aureus [19])	MBC (Streptococcus mutans [20])	also measured
O=C(O)CN1C(=O)/C(=C/c2ccc(/C=N/n3c(-c4ccccc4Cl)n[nH]c3=S)cc2)SC1=S	256 µg/mL (≈ 496 µM)	> 64 µg/mL	> 128 µg/mL	> 64 µg/mL	> 64 µg/mL	> 128 µg/mL	> 64 µg/mL	64 µg/mL (≈ 124 µM)	> 64 µg/mL	> 64 µg/mL	64 µg/mL (≈ 124 µM)	> 64 µg/mL	> 128 µg/mL	> 64 µg/mL	> 128 µg/mL	–	–	–	–	–	Ratio (Escherichia coli [10]): <=4; MBC (Escherichia coli [14]): 128 µg/mL (≈ 248 µM)
Cc1ccccc1-c1n[nH]c(=S)n1/N=C/c1ccc(/C=C2\SC(=S)N([C@@H](Cc3ccccc3)C(=O)O)C2=O)cc1	64 µg/mL (≈ 109 µM)	16 µg/mL (≈ 27.3 µM)	> 128 µg/mL	16 µg/mL (≈ 27.3 µM)	8 µg/mL (≈ 13.7 µM)	> 128 µg/mL	16 µg/mL (≈ 27.3 µM)	16 µg/mL (≈ 27.3 µM)	16 µg/mL (≈ 27.3 µM)	16 µg/mL (≈ 27.3 µM)	64 µg/mL (≈ 109 µM)	> 64 µg/mL	> 128 µg/mL	> 64 µg/mL	> 128 µg/mL	64 µg/mL (≈ 109 µM)	32 µg/mL (≈ 54.6 µM)	64 µg/mL (≈ 109 µM)	> 128 µg/mL	16 µg/mL (≈ 27.3 µM)	MBC (Staphylococcus aureus [21]): 32 µg/mL (≈ 54.6 µM); Ratio (Escherichia coli [10]): <=4; Ratio (Staphylococcus aureus [22]): <=4; MBC (Escherichia coli [14]): 64 µg/mL (≈ 109 µM)
Cc1cccc(-c2n[nH]c(=S)n2/N=C/c2ccc(/C=C3\SC(=S)N([C@@H](Cc4ccccc4)C(=O)O)C3=O)cc2)c1	32 µg/mL (≈ 54.6 µM)	16 µg/mL (≈ 27.3 µM)	> 128 µg/mL	16 µg/mL (≈ 27.3 µM)	64 µg/mL (≈ 109 µM)	> 128 µg/mL	16 µg/mL (≈ 27.3 µM)	32 µg/mL (≈ 54.6 µM)	64 µg/mL (≈ 109 µM)	16 µg/mL (≈ 27.3 µM)	> 128 µg/mL	> 64 µg/mL	> 128 µg/mL	> 64 µg/mL	> 128 µg/mL	64 µg/mL (≈ 109 µM)	128 µg/mL (≈ 219 µM)	64 µg/mL (≈ 109 µM)	128 µg/mL (≈ 219 µM)	256 µg/mL (≈ 437 µM)	MBC (Staphylococcus aureus [21]): 128 µg/mL (≈ 219 µM); Ratio (Staphylococcus aureus [22]): <=4
O=C(O)[C@H](Cc1ccccc1)N1C(=O)/C(=C/c2ccc(/C=N/n3c(-c4ccc(Cl)cc4)n[nH]c3=S)cc2)SC1=S	16 µg/mL (≈ 26.4 µM)	8 µg/mL (≈ 13.2 µM)	> 128 µg/mL	16 µg/mL (≈ 26.4 µM)	16 µg/mL (≈ 26.4 µM)	> 128 µg/mL	16 µg/mL (≈ 26.4 µM)	8 µg/mL (≈ 13.2 µM)	16 µg/mL (≈ 26.4 µM)	16 µg/mL (≈ 26.4 µM)	> 128 µg/mL	> 64 µg/mL	> 128 µg/mL	> 64 µg/mL	> 128 µg/mL	128 µg/mL (≈ 211 µM)	128 µg/mL (≈ 211 µM)	64 µg/mL (≈ 106 µM)	128 µg/mL (≈ 211 µM)	32 µg/mL (≈ 52.8 µM)	Ratio [23]: 2; MBC (Staphylococcus aureus [21]): 64 µg/mL (≈ 106 µM)
O=C(O)[C@H](Cc1ccccc1)N1C(=O)/C(=C/c2ccc(/C=N/n3c(-c4ccccc4Br)n[nH]c3=S)cc2)SC1=S	16 µg/mL (≈ 24.6 µM)	8 µg/mL (≈ 12.3 µM)	> 128 µg/mL	8 µg/mL (≈ 12.3 µM)	8 µg/mL (≈ 12.3 µM)	> 128 µg/mL	8 µg/mL (≈ 12.3 µM)	8 µg/mL (≈ 12.3 µM)	8 µg/mL (≈ 12.3 µM)	16 µg/mL (≈ 24.6 µM)	> 128 µg/mL	> 64 µg/mL	> 128 µg/mL	> 64 µg/mL	> 128 µg/mL	32 µg/mL (≈ 49.2 µM)	8 µg/mL (≈ 12.3 µM)	32 µg/mL (≈ 49.2 µM)	32 µg/mL (≈ 49.2 µM)	32 µg/mL (≈ 49.2 µM)	Ratio [23]: 2; MBC (Staphylococcus aureus [21]): 16 µg/mL (≈ 24.6 µM); Ratio (Staphylococcus aureus [22]): <=4
